ChEMBL document CHEMBL4706563, “Triphenylethylene analogues: Design, synthesis and evaluation of antitumor activity and topoisomerase inhibitors” (Eur J Med Chem, 2020)
Calls of active or inactive are those of the source. No cut-off for these calls is given here.

Columns and labels:
Assay type in all cases: functional
[1] = Antiproliferative activity against human renal cancer cells; details: Renal cancer cell line
[2] = Antiproliferative activity against human colon cancer cells; details: Colon cancer cell line
RPMI-8226 = assay: Antiproliferative activity against human RPMI-8226 cells assessed as growth inhibition at 10 uM relative to control; details: read-out: GI
Summary of the method: (§1)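 Single-dose screen run by the US National Cancer Institute across its 60-human tumour cell line panel. Each compound was tested at one concentration. Percent growth inhibition was recorded for each cell line.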

OVCAR-8 = assay: Antiproliferative activity against human OVCAR-8 cells assessed as growth inhibition at 10 uM relative to control; details: read-out: GI; summary of the method: as §1
ACHN = assay: Antiproliferative activity against human ACHN cells assessed as growth inhibition at 10 uM relative to control; details: read-out: GI; summary of the method: as §1
MDA-MB-231 = assay: Antiproliferative activity against human MDA-MB-231 cells assessed as growth inhibition at 10 uM relative to control; details: read-out: GI; summary of the method: as §1
HCC 2998 = assay: Antiproliferative activity against human HCC 2998 cells assessed as growth inhibition at 10 uM relative to control; details: read-out: GI; summary of the method: as §1
SF-295 = assay: Antiproliferative activity against human SF-295 cells assessed as growth inhibition at 10 uM relative to control; details: read-out: GI; summary of the method: as §1
M14 = assay: Antiproliferative activity against human M14 cells assessed as growth inhibition at 10 uM relative to control; details: read-out: GI; summary of the method: as §1
HOP-62 = assay: Antiproliferative activity against human HOP-62 cells assessed as growth inhibition at 10 uM relative to control; details: read-out: GI; summary of the method: as §1
HT-29 = assay: Antiproliferative activity against human HT29 cells assessed as growth inhibition at 10 uM relative to control; details: read-out: GI; summary of the method: as §1
Malme-3M = assay: Antiproliferative activity against human Malme-3M cells assessed as growth inhibition at 10 uM relative to control; details: read-out: GI; summary of the method: as §1
[3] = Antiproliferative activity against human ovarian cancer cells; details: Ovarian cancer cell line
HCT-15 = assay: Antiproliferative activity against human HCT-15 cells assessed as growth inhibition at 10 uM relative to control; details: read-out: GI; summary of the method: as §1
LOX IMVI = assay: Antiproliferative activity against human LOX IMVI cells assessed as growth inhibition at 10 uM relative to control; details: read-out: GI; summary of the method: as §1
OVCAR-4 = assay: Antiproliferative activity against human OVCAR-4 cells assessed as growth inhibition at 10 uM relative to control; details: read-out: GI; summary of the method: as §1
SK-MEL-2 = assay: Antiproliferative activity against human SK-MEL-2 cells assessed as growth inhibition at 10 uM relative to control; details: read-out: GI; summary of the method: as §1
COLO 205 = assay: Antiproliferative activity against human COLO 205 cells assessed as growth inhibition at 10 uM relative to control; details: read-out: GI; summary of the method: as §1
K562 = assay: Antiproliferative activity against human K562 cells assessed as growth inhibition at 10 uM relative to control; details: read-out: GI; summary of the method: as §1
OVCAR-3 = assay: Antiproliferative activity against human OVCAR-3 cells assessed as growth inhibition at 10 uM relative to control; details: read-out: GI; summary of the method: as §1
SF-539 = assay: Antiproliferative activity against human SF-539 cells assessed as growth inhibition at 10 uM relative to control; details: read-out: GI; summary of the method: as §1
786-0 = assay: Antiproliferative activity against human 786-0 cells assessed as growth inhibition at 10 uM relative to control; details: read-out: GI; summary of the method: as §1
A549 = assay: Antiproliferative activity against human A549 cells assessed as growth inhibition at 10 uM relative to control; details: read-out: GI; summary of the method: as §1
SK-OV-3 = assay: Antiproliferative activity against human SK-OV-3 cells assessed as growth inhibition at 10 uM relative to control; details: read-out: GI
Summary of the method: (§2)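 NCI 60 human tumour cell line panel screen. Compounds tested at a single dose and growth inhibition (%) determined for each line.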

CCRF-CEM = assay: Antiproliferative activity against human CCRF-CEM cells assessed as growth inhibition at 10 uM relative to control; details: read-out: GI; summary of the method: as §1
IGROV-1 = assay: Antiproliferative activity against human IGROV-1 cells assessed as growth inhibition at 10 uM relative to control; details: read-out: GI; summary of the method: as §1
[4] = Antiproliferative activity against human Melanoma cells; details: Melanoma cell line
UACC-257 = assay: Antiproliferative activity against human UACC-257 cells assessed as growth inhibition at 10 uM relative to control; details: read-out: GI; summary of the method: as §2
TK-10 = assay: Antiproliferative activity against human TK-10 cells assessed as growth inhibition at 10 uM relative to control; details: read-out: GI; summary of the method: as §2
SNB-75 = assay: Antiproliferative activity against human SNB-75 cells assessed as growth inhibition at 10 uM relative to control; details: read-out: GI; summary of the method: as §2
PC-3 = assay: Antiproliferative activity against human PC-3 cells assessed as growth inhibition at 10 uM relative to control; details: read-out: GI; summary of the method: as §1
NCI-H322M = assay: Antiproliferative activity against human NCI-H322M cells assessed as growth inhibition at 10 uM relative to control; details: read-out: GI; summary of the method: as §1
[5] = Antiproliferative activity against human prostate cancer cells; details: Prostate tumor cell line
SW-620 = assay: Antiproliferative activity against human SW-620 cells assessed as growth inhibition at 10 uM relative to control; details: read-out: GI; summary of the method: as §2
HCT-116 = assay: Antiproliferative activity against human HCT-116 cells assessed as growth inhibition at 10 uM relative to control; summary of the method: as §1
NCI-H226 = assay: Antiproliferative activity against human NCI-H226 cells assessed as growth inhibition at 10 uM relative to control; details: read-out: GI; summary of the method: as §1
NCI-H522 = assay: Antiproliferative activity against human NCI-H522 cells assessed as growth inhibition at 10 uM relative to control; details: read-out: GI; summary of the method: as §1
UO-31 = assay: Antiproliferative activity against human UO-31 cells assessed as growth inhibition at 10 uM relative to control; details: read-out: GI; summary of the method: as §2
MDA-MB-435 = assay: Antiproliferative activity against human MDA-MB-435 cells assessed as growth inhibition at 10 uM relative to control; details: read-out: GI; summary of the method: as §1
SR = assay: Antiproliferative activity against human SR cells assessed as growth inhibition at 10 uM relative to control; details: read-out: GI; summary of the method: as §2
BT-549 = assay: Antiproliferative activity against human BT-549 cells assessed as growth inhibition at 10 uM relative to control; summary of the method: as §1
NCI-H460 = assay: Antiproliferative activity against human NCI-H460 cells assessed as growth inhibition at 10 uM relative to control; details: read-out: GI; summary of the method: as §1
HL-60(TB) = assay: Antiproliferative activity against human HL-60(TB) cells assessed as growth inhibition at 10 uM relative to control; details: read-out: GI
UACC-62 = assay: Antiproliferative activity against human UACC-62 cells assessed as growth inhibition at 10 uM relative to control; details: read-out: GI; summary of the method: as §2
A498 = assay: Antiproliferative activity against human A498 cells assessed as growth inhibition at 10 uM relative to control; details: read-out: GI; summary of the method: as §1
SN12C = assay: Antiproliferative activity against human SN12C cells assessed as growth inhibition at 10 uM relative to control; details: read-out: GI; summary of the method: as §2
CAKI-1 = assay: Antiproliferative activity against human CAKI-1 cells assessed as growth inhibition at 10 uM relative to control; details: read-out: GI; summary of the method: as §1
[6] = read-out: LC50 (the source's name)

C/C(=C(/c1ccccc1)c1ccc(OCC(O)CNCCN2CCOCC2)cc1)c1ccccc1 (configuration not stated)
GI50 [1]: 2.4 µM
TGI [1]: 7.75 µM
CC50 [1, 6]: 22 µM
GI50 [2]: 2.06 µM
LC50 [2]: 13.8 µM
TGI [2]: 5.51 µM
inhibition of growth at 10 µM (RPMI-8226): 79.8%
inhibition of growth at 10 µM (OVCAR-8): 21.8%
inhibition of growth at 10 µM (ACHN): 18.6%
inhibition of growth at 10 µM (MDA-MB-231): 70.6%
inhibition of growth at 10 µM (HCC 2998): -59.6%
inhibition of growth at 10 µM (SF-295): 28.8%
inhibition of growth at 10 µM (M14): 7.31%
inhibition of growth at 10 µM (HOP-62): 25.1%
inhibition of growth at 10 µM (HT-29): 96.8%
inhibition of growth at 10 µM (Malme-3M): -71.7%
GI50 [3]: 5.2 µM
TGI [3]: 16.3 µM
CC50 [3, 6]: 45.8 µM
inhibition of growth at 10 µM (HCT-15): 95.5%
inhibition of growth at 10 µM (LOX IMVI): 81.3%
inhibition of growth at 10 µM (OVCAR-4): 29.8%
inhibition of growth at 10 µM (SK-MEL-2): 5.09%
inhibition of growth at 10 µM (COLO 205): -64.5%
inhibition of growth at 10 µM (K562): 97.6%
inhibition of growth at 10 µM (OVCAR-3): 22.1%
inhibition of growth at 10 µM (SF-539): 27.2%
inhibition of growth at 10 µM (786-0): 2.44%
inhibition of growth at 10 µM (A549): 29.2%
inhibition of growth at 10 µM (SK-OV-3): 4.57%
inhibition of growth at 10 µM (CCRF-CEM): 43.5%
inhibition of growth at 10 µM (IGROV-1): 36.6%
GI50 [4]: 1.87 µM
LC50 [4]: 8.55 µM
TGI [4]: 3.74 µM
inhibition of growth at 10 µM (UACC-257): -27.5%
inhibition of growth at 10 µM (TK-10): 26.5%
inhibition of growth at 10 µM (SNB-75): 34.2%
inhibition of growth at 10 µM (PC-3): 34.5%
inhibition of growth at 10 µM (NCI-H322M): 27.3%
GI50 [5]: 3.57 µM
TGI [5]: 13 µM
CC50 [5, 6]: 38.5 µM
inhibition of growth at 10 µM (SW-620): 51%
growth inhibition (GI) (HCT-116): inactive
inhibition of growth at 10 µM (NCI-H226): 3.88%
inhibition of growth at 10 µM (NCI-H522): 55.5%
inhibition of growth at 10 µM (UO-31): 30.8%
inhibition of growth at 10 µM (MDA-MB-435): -63.8%
inhibition of growth at 10 µM (SR): 99.3%
growth inhibition (GI) (BT-549): inactive
inhibition of growth at 10 µM (NCI-H460): 82.4%
inhibition of growth at 10 µM (HL-60(TB)): 71%
inhibition of growth at 10 µM (UACC-62): 37.3%
inhibition of growth at 10 µM (A498): 20.1%
inhibition of growth at 10 µM (SN12C): 23.9%
inhibition of growth at 10 µM (CAKI-1): 32.1%
